BindingDB's records for doi:10.1021/jm970235u (Takeda Chemical Industries, 1998)
Peptide text beside a SMILES is read from it.

Each molecule was assayed against Integrin alpha-IIb/beta-3 (Homo sapiens, UniProt P08514+P05106) (assay: Concentration required to inhibit adenosine diphosphate (ADP) induced aggregation of human platelets by 50% in vitro.).
In short: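 PRP obtained by centrifugation and adjusted to […]. PRP stirred at 1000 rpm and prewarmed 2 min at 37 °C with compound. Submaximal ADP added; light-transmittance aggregometry.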

Chain of Integrin alpha-IIb/beta-3 (P05106 27-788 limits assumed): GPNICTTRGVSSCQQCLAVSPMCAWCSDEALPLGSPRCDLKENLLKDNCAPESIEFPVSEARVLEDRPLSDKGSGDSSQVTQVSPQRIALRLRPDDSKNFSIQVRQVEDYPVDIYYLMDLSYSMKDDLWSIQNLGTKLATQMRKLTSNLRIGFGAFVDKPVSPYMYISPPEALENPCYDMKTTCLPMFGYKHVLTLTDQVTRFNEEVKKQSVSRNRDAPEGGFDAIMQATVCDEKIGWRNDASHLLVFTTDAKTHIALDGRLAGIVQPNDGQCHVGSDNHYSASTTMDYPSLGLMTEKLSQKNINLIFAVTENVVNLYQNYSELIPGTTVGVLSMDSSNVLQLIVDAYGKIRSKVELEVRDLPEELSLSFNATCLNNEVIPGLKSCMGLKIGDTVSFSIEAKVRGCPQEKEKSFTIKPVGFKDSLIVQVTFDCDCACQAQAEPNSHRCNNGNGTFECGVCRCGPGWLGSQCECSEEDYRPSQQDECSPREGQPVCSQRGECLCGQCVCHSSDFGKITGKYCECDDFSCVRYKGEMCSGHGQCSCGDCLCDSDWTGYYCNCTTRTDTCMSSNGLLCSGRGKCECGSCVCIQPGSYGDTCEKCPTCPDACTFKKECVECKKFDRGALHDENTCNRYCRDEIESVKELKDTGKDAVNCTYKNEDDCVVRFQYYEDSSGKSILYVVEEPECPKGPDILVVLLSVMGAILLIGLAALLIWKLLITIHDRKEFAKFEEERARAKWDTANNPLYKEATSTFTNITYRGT
Chain of Integrin alpha-IIb/beta-3 (P08514 32-887 limits assumed): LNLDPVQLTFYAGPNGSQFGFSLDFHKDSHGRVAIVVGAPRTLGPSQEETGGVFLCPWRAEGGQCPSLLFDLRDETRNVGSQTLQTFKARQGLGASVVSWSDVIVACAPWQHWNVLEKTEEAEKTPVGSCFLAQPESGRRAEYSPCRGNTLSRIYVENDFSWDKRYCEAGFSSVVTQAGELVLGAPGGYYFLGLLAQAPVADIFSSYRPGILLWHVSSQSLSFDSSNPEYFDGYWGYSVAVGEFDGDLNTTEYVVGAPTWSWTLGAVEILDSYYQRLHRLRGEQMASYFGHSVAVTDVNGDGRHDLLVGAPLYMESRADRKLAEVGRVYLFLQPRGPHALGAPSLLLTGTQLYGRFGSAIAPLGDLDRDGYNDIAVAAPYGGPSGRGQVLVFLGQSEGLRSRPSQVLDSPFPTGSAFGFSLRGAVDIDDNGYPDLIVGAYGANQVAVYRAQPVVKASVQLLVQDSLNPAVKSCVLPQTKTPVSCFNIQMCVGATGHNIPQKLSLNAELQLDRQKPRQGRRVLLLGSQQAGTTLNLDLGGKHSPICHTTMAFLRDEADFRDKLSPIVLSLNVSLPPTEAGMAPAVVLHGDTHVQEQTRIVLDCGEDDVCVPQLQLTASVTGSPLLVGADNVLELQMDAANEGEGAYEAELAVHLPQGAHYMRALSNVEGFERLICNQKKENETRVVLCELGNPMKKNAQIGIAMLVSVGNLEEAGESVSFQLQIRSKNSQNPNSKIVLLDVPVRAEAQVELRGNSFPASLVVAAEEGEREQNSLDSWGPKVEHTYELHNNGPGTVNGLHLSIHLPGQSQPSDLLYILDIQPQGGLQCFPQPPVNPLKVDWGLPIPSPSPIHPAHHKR
Chain of Integrin alpha-IIb/beta-3 (P08514 891-1039 limits assumed): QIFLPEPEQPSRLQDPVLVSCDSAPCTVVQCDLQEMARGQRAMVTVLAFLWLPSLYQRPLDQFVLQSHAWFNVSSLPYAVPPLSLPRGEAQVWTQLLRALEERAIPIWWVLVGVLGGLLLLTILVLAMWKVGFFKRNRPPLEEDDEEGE

SMILES | IC50
NCCc1ccc(C(=O)NCC(=O)N2CCN(CC(=O)O)C(=O)[C@@H]2CC(=O)O)cc1 [((S)-1-{2-[4-(2-Amino-ethyl)-benzoylamino]-acetyl}-4-carboxymethyl-3-oxo-piperazin-2-yl)-acetic acid] | 130 nM
COC(=O)C[C@H]1C(=O)N(CC(=O)O)CCN1C(=O)CNC(=O)c1ccc(CCN)cc1 [((S)-4-{2-[4-(2-Amino-ethyl)-benzoylamino]-acetyl}-3-methoxycarbonylmethyl-2-oxo-piperazin-1-yl)-acetic acid] | 78 nM
N=C(N)N1CCC(C(=O)NCC(=O)N2CCN(CC(=O)O)C(=O)[C@@H]2CC(=O)O)CC1 [((S)-1-{2-[(1-Carbamimidoyl-piperidine-4-carbonyl)-amino]-acetyl}-4-carboxymethyl-3-oxo-piperazin-2-yl)-acetic acid] | 800 nM
CN(C)C(N)=Nc1ccc(C(=O)NCC(=O)N2CCN(CC(=O)O)C(=O)[C@@H]2CC(=O)O)cc1 [((S)-4-Carboxymethyl-1-{2-[4-(N',N'-dimethyl-guanidino)-benzoylamino]-acetyl}-3-oxo-piperazin-2-yl)-acetic acid] | 11000 nM
COC(=O)CC[C@H]1C(=O)N(CC(=O)O)CCN1C(=O)CNC(=O)c1ccc(C(=N)N)cc1 [3-{(S)-1-[2-(4-Carbamimidoyl-benzoylamino)-acetyl]-4-carboxymethyl-3-oxo-piperazin-2-yl}-propionic acid methyl ester] | 90 nM
N=C(N)c1ccc(C(=O)NCC(=O)N2CCN(CC(=O)O)C(=O)[C@@H]2CC(=O)O)cc1 | 110 nM
NCCCc1ccc(C(=O)NCC(=O)N2CCN(CC(=O)O)C(=O)[C@@H]2CC(=O)O)cc1 [((S)-1-{2-[4-(3-Amino-propyl)-benzoylamino]-acetyl}-4-carboxymethyl-3-oxo-piperazin-2-yl)-acetic acid] | 1030 nM
NCCc1ccc(C(=O)NCC(=O)N2CCN(CC(=O)O)C(=O)C2)cc1 [(4-{2-[4-(2-Amino-ethyl)-benzoylamino]-acetyl}-2-oxo-piperazin-1-yl)-acetic acid] | 150 nM
N=C(N)c1ccc(CC(=O)NCC(=O)N2CCN(CC(=O)O)C(=O)[C@@H]2CC(=O)O)cc1 [((S)-1-{2-[2-(4-Carbamimidoyl-phenyl)-acetylamino]-acetyl}-4-carboxymethyl-3-oxo-piperazin-2-yl)-acetic acid] | 1200 nM
N=C(N)c1ccc(C(=O)NCC(=O)N2CCN(CC(=O)O)C(=O)[C@@H]2CCC(=O)O)cc1 [3-{(S)-1-[2-(4-Carbamimidoyl-benzoylamino)-acetyl]-4-carboxymethyl-3-oxo-piperazin-2-yl}-propionic acid] | 52 nM
N=C(N)c1ccc(C(=O)NCC(=O)N2CCN(CCC(=O)O)C(=O)[C@@H]2CC(=O)O)cc1 [3-{(S)-4-[2-(4-Carbamimidoyl-benzoylamino)-acetyl]-3-carboxymethyl-2-oxo-piperazin-1-yl}-propionic acid] | 30000 nM
NCCc1ccc(C(=O)NCC(=O)N2CCN(CC(=O)O)C(=O)[C@@H]2CCC(=O)O)cc1 [3-((S)-1-{2-[4-(2-Amino-ethyl)-benzoylamino]-acetyl}-4-carboxymethyl-3-oxo-piperazin-2-yl)-propionic acid] | 110 nM
CN(C)CCc1ccc(C(=O)NCC(=O)N2CCN(CC(=O)O)C(=O)[C@@H]2CCC(=O)O)cc1 [3-((S)-4-Carboxymethyl-1-{2-[4-(2-dimethylamino-ethyl)-benzoylamino]-acetyl}-3-oxo-piperazin-2-yl)-propionic acid] | 2500 nM
N=C(N)NCC1CCC(C(=O)NCC(=O)N2CCN(CC(=O)O)C(=O)[C@@H]2CC(=O)O)CC1 (stereo partly drawn) [((S)-4-Carboxymethyl-1-{2-[(4-guanidinomethyl-cyclohexanecarbonyl)-amino]-acetyl}-3-oxo-piperazin-2-yl)-acetic acid] | 1100 nM
COC(=O)CC[C@H]1C(=O)N(CC(=O)O)CCN1C(=O)CNC(=O)c1ccc(CCN(C)C)cc1 [3-((S)-4-Carboxymethyl-1-{2-[4-(2-dimethylamino-ethyl)-benzoylamino]-acetyl}-3-oxo-piperazin-2-yl)-propionic acid methyl ester] | 2300 nM
COC(=O)CC[C@H]1C(=O)N(CC(=O)O)CCN1C(=O)CNC(=O)c1ccc(CCN)cc1 [3-((S)-1-{2-[4-(2-Amino-ethyl)-benzoylamino]-acetyl}-4-carboxymethyl-3-oxo-piperazin-2-yl)-propionic acid methyl ester] | 120 nM

Results, then the molecule that gave them:

IC50 | SMILES
580 nM | COC(=O)C[C@@H]1C(=O)N(CC(=O)O)CCN1C(=O)CNC(=O)c1ccc(C(=N)N)cc1 [{(R)-4-[2-(4-Carbamimidoyl-benzoylamino)-acetyl]-3-methoxycarbonylmethyl-2-oxo-piperazin-1-yl}-acetic acid]
1500 nM | C[C@@H](C(=O)O)N1CCN(C(=O)CNC(=O)c2ccc(C(=N)N)cc2)[C@@H](CC(=O)O)C1=O [(S)-2-{(S)-4-[2-(4-Carbamimidoyl-benzoylamino)-acetyl]-3-carboxymethyl-2-oxo-piperazin-1-yl}-propionic acid]
13000 nM | N=C(N)c1cccc(C(=O)NCC(=O)N2CCN(CC(=O)O)C(=O)[C@@H]2CC(=O)O)c1 [{(S)-1-[2-(3-Carbamimidoyl-benzoylamino)-acetyl]-4-carboxymethyl-3-oxo-piperazin-2-yl}-acetic acid]
4100 nM | N=C(N)c1ccc(C(=O)NCC(=O)N2CCN([C@@H](Cc3ccccc3)C(=O)O)C(=O)[C@@H]2CC(=O)O)cc1 [(S)-2-{(S)-4-[2-(4-Carbamimidoyl-benzoylamino)-acetyl]-3-carboxymethyl-2-oxo-piperazin-1-yl}-3-phenyl-propionic acid]
560 nM | N=C(N)NCc1ccc(C(=O)NCC(=O)N2CCN(CC(=O)O)C(=O)[C@@H]2CC(=O)O)cc1 [{(S)-4-Carboxymethyl-1-[2-(4-guanidinomethyl-benzoylamino)-acetyl]-3-oxo-piperazin-2-yl}-acetic acid]
740 nM | N=C(N)c1ccc(C(=O)NCC(=O)N2CCN(CC(=O)O)C(=O)[C@@H]2CC(N)=O)cc1 [{(S)-4-[2-(4-Carbamimidoyl-benzoylamino)-acetyl]-3-carbamoylmethyl-2-oxo-piperazin-1-yl}-acetic acid]
2600 nM | COC(=O)CN1CCN(C(=O)CNC(=O)c2ccc(C(=N)N)cc2)[C@@H](CC(=O)O)C1=O [{(S)-1-[2-(4-Carbamimidoyl-benzoylamino)-acetyl]-4-methoxycarbonylmethyl-3-oxo-piperazin-2-yl}-acetic acid]
30000 nM | N=C(N)c1ccc(C(=O)NCC(=O)N2CCN(CC(N)=O)C(=O)[C@@H]2CC(=O)O)cc1 [{(S)-1-[2-(4-Carbamimidoyl-benzoylamino)-acetyl]-4-carbamoylmethyl-3-oxo-piperazin-2-yl}-acetic acid]
48000 nM | NC(N)=NCCC[C@H](N)C(=O)NCC(=O)N[C@@H](CC(=O)O)C(=O)N[C@@H](Cc1ccccc1)C(=O)O [(R)-3-[2-((S)-2-Amino-5-guanidino-pentanoylamino)-acetylamino]-N-((S)-1-carboxy-2-phenyl-ethyl)-succinamic acid] (H-RGDF-OH)
350 nM | NC(N)=Nc1ccc(C(=O)NCC(=O)N2CCN(CC(=O)O)C(=O)[C@@H]2CC(=O)O)cc1 [{(S)-4-Carboxymethyl-1-[2-(4-guanidino-benzoylamino)-acetyl]-3-oxo-piperazin-2-yl}-acetic acid]
3600 nM | N=C(N)NCCCCC(=O)NCC(=O)N1CCN(CC(=O)O)C(=O)[C@@H]1CC(=O)O [{(S)-4-Carboxymethyl-1-[2-(5-guanidino-pentanoylamino)-acetyl]-3-oxo-piperazin-2-yl}-acetic acid]
110 nM | N=C(N)c1ccc(C(=O)NCC(=O)N2CCN(CC(=O)O)C(=O)[C@@H]2Cc2ccccc2)cc1 [{(S)-3-Benzyl-4-[2-(4-carbamimidoyl-benzoylamino)-acetyl]-2-oxo-piperazin-1-yl}-acetic acid]
94 nM | N=C(N)c1ccc(C(=O)NCC(=O)N2CCN(CC(=O)O)C(=O)C2)cc1 [{4-[2-(4-Carbamimidoyl-benzoylamino)-acetyl]-2-oxo-piperazin-1-yl}-acetic acid]
